Where “and” joins values, the source holds several entries; their conditions need not be identical. Equal values may be shown once.
Tests used:
[1] = molecular target: T1, Muscarinic acetylcholine receptor M2 (Rattus norvegicus, UniProt P10980); experiment: Binding affinity at [3H]QNB and GppNHp radiolabeled muscarinic M2 receptor in rat heart.
T1 sequence (P10980 whole entry): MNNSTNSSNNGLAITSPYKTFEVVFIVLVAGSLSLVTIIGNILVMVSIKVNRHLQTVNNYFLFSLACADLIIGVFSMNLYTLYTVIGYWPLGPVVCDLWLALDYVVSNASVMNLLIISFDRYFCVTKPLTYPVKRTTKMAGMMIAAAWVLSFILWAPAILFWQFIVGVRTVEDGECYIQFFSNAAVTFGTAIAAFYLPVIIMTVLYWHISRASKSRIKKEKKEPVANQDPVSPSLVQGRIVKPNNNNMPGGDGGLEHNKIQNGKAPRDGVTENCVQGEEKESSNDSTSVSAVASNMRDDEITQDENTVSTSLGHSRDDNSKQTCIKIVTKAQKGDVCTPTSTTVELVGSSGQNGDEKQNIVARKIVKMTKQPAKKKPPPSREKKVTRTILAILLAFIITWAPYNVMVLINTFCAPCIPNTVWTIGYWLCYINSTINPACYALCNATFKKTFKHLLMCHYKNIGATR
In short: (§1)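 Washed rat heart membranes (male Wistar; 4800g pellet, 1:750, 0.15–0.2 mg protein/2.0 mL) in 10 mM NaKPB pH 7.4 with Gpp(NH)p 10 μM final. Filter binding, scintillation counting; apparent Ki from one-site fit.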

[2] = molecular target: T1, Muscarinic acetylcholine receptor M2; experiment: Binding affinity at [3H]QNB radiolabeled muscarinic M2 receptor in rat heart.
In short: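 Rat heart (male Wistar) minced and Polytron-homogenized in 10 mM NaKPB pH 7.4, spun 4800g 15 min 4 °C, resuspended, gauze-filtered, diluted 1:750 (0.15–0.2 mg protein/2.0 mL). Filtration, scintillation; one-site Ki.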

[3] = molecular target: Muscarinic receptor M1 and M2 (Rattus norvegicus) (UniProt P08482+P10980); experiment: Ratio of [3H]QNB+GppNHp/[3H]-QNB; assay type: protein assay
[4] = molecular target: T1, Muscarinic acetylcholine receptor M2; experiment: Binding affinity at [3H]CD radiolabeled muscarinic M2 receptor in rat cortex.; assay type: tissue-based
In short: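 Rat cortex (male Wistar, 200–250 g) homogenized in ice-cold 10 mM Na/K phosphate, pH 7.4, diluted 1:300; ~0.75 mg protein per 2.0 mL. [3H]CD 1 nM, 120 min at 25 °C. Filtration onto PEI-soaked GF/B filters, scintillation counting; Ki from one-site competitive fit.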

[5] = molecular target: T2, Muscarinic acetylcholine receptor M1 (Rattus norvegicus, UniProt P08482); experiment: Binding affinity at [3H]PZ radiolabeled muscarinic M1 receptor in rat cortex.; assay type: tissue-based
T2 sequence (P08482 whole entry): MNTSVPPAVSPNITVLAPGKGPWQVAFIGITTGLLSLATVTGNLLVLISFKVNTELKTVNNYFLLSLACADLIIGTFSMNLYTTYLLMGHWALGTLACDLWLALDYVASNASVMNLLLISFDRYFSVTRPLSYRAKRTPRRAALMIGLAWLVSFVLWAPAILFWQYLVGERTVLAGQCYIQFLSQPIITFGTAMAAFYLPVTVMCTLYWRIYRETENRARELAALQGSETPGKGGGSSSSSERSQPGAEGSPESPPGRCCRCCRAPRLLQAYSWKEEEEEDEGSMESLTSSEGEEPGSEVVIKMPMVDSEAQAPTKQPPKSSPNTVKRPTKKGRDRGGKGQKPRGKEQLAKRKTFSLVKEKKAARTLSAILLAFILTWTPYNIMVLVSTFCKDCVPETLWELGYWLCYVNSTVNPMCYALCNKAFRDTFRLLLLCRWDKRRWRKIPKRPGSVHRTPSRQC
In short: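 Male Wistar rat cerebral cortex homogenate in ice-cold 10 mM NaKPB pH 7.4, diluted 1:400 (~0.55 mg protein/2.0 mL). [3H]PZ 0.1 nM, 60 min at 25 °C. Filtered on PEI-treated GF/B, scintillation read; apparent Ki by one-site nonlinear regression; one or two determinations.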

[6] = molecular target: T1, Muscarinic acetylcholine receptor M2; experiment: Binding affinity at [3H]QNB radiolabeled muscarinic M2 receptor in rat cortex.; assay type: tissue-based
In short: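 Cortex from male Wistar rats homogenized in 10 mM NaKPB pH 7.4, diluted 1:3000 (~0.1 mg protein/2.0 mL).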

[7] = molecular target: T1, Muscarinic acetylcholine receptor M2; experiment: Tested for binding affinity to [3H]QNB and GppNHp radiolabeled muscarinic M2 receptor in rat heart; in short: as §1
[8] = molecular target: T3, Muscarinic acetylcholine receptor M2 (Rattus norvegicus) (UniProt P10980); experiment: Relative [3H]QNB and [3H]-CD binding to muscarinic M2 receptor
T3 sequence (whole entry): T1 sequence (P10980 whole entry)

[9] = Ratio of [3H]QNB+GppNHp/[3H]-PZ was determined
[10] = Ratio of [3H]QNB+/[3H]-PZ was determined

| SMILES | Ki [1] | Ki [2] | Ratio [3] | Ki [4] | Ki [5] | Ki [6] | Ki [7] | Ratio [8] | Ratio [9] | Ratio [10] |
| --- | --- | --- | --- | --- | --- | --- | --- | --- | --- | --- |
| C[C@@H]1CC(=O)N(CC#CCN(C)C)C1 | > 100 µM | > 100 µM | > 100 | > 10 µM | > 100 µM | > 1000 µM | – | – | – | – |
| CC(=O)N(C)C(C)C#CCN1CCCC1 (centres undefined) | – | 0.07 µM | 2.5 and 5.1 and 1.8 | 0.004 µM | 0.04 µM | 0.08 µM | 0.18 µM | 19.5 | – | – |
| CC1CCN(CC#CCN2CCCC2)C1=O (centres undefined) | 1.1 µM | 0.08 µM | – | 0.015 µM | 0.29 µM | 0.71 µM | – | 48 | – | – |
| O=C1CCCN1CC#CCN1CCCCC1 | 0.35 µM | 0.07 µM | 5 | 0.056 µM | 0.13 µM | 0.12 µM | – | 2.2 | 2.7 | 0.54 |
| C[N+](C)(C)CC#CCN1CCCC1=O [OXOTREMORINE METHIODIDE] | 1.5 µM | 0.06 µM | – | 0.00078 µM | 1.2 µM | 0.91 µM | – | 1200 | – | – |
| C[C@@H]1CC(=O)N(CC#CC[N+](C)(C)C)C1 | 52 µM | 21 µM | 2.4 | 0.98 µM | > 109 µM | > 100 µM | – | – | 5.7 | – |
| C[C@H]1CC(=O)N(CC#CCN2CCCC2)C1 | 6 µM | 3.8 µM | – | 1.5 µM | 0.51 µM | 2.3 µM | – | 1.6 | – | – |
| C[C@@H]1CC(=O)N(CC#CCN2CCCC2)C1 | 27 µM | 13 µM | 2 | 2.5 µM | 1.3 µM | 4.7 µM | – | 1.9 | 21 | – |
| C[C@@H]1CCN(CC#CCN2CCCC2)C1=O | 0.43 µM | 0.09 µM | – | 0.023 µM | 0.25 µM | 0.43 µM | – | 19 | – | – |
| CC1CCN(CC#CCN(C)C)C1=O (centres undefined) | 13 µM | 1.3 µM | – | 0.26 µM | 212 µM | 22 µM | – | 85 | – | – |
| O=C1CCCN1CC#CCN1CCCC1 [OXOTREMORINE] | 0.16 µM | 0.005 µM | – | 0.0005 µM | 0.12 µM | 0.06 µM | – | – | – | – |
| C[C@H]1CCN(CC#CCN2CCCC2)C1=O | 3.3 µM | 0.11 µM | 32 | 0.055 µM | 2.2 µM | 2.9 µM | – | – | 1.5 | – |
| C[C@@H]1CCN(CC#CCN(C)C)C1=O | 9.3 µM | 0.24 µM | – | 0.071 µM | 6.8 µM | 8.9 µM | – | 125 | – | – |
| C[C@H]1CC(=O)N(CC#CC[N+](C)(C)C)C1 | – | 1.9 µM | 0.23 | 0.45 µM | 108 µM | > 100 µM | > 100 µM | – | – | – |
| CN(C)CC#CCN1CCCC1=O | 1.6 µM | 0.07 µM | – | 0.0063 µM | 6.8 µM | 2.9 µM | – | 460 | – | – |
| C[C@H]1CC(=O)N(CC#CCN(C)C)C1 | > 100 µM | > 100 µM | > 100 | > 10 µM | 15 µM | 150 µM | – | – | – | – |
| C[C@H]1CCN(CC#CCN(C)C)C1=O | 30 µM | 21 µM | 1.4 | 0.63 µM | 1080 µM | > 100 µM | – | – | – | – |
